The values that follow come from paper PMC10125337 (ACS Bio & Med Chem Au, 2023).

The share remaining is the share of the starting amount still present when the sample was taken. One may read the viability as a read-out of living cells in per cent, often relative to untreated cells.

Where a SMILES comes first, the peptide text is derived from it. Where no end group is shown, it is not given here. [ ]: non-standard residue; d: D form.

For series [1], the target named is T1, Aβ42 peptide (Homo sapiens, UniProt P05067). The series is described as follows: ThT fluorescence assay of Aβ42 aggregation inhibition. The format is biochemical. The conditions noted are these: 72 h, 37 °C; for inhibition of Aβ42 aggregation (ThT assay): peptide 5 µM + Aβ42 5 µM; for inhibition of Aβ42 peptide aggregation (ThT assay): peptide 160 µM + Aβ42 5 µM.

For series [2], the system named is Aβ42-induced apoptosis in PC-12-derived neurons. The series is described as follows: Apoptosis assay. As to conditions: Aβ42 10 µM + NT peptide 10 µM, 24 h, n = 3. The format is cell-based, rat.
The next series is described as follows: Serum stability. The format is in vitro ADME. The conditions noted are these: human, 50% human serum. The essentials: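 Test peptide at 150 μM final in 50% human serum, 37 °C. Aliquots were taken at 0, 6, 12, 24, 48 and 72 h and mixed 1:1 with acetonitrile to precipitate serum proteins. Samples were held 30 min at 4 °C, then centrifuged at 10,000 rpm for 30 min at 4 °C. The supernatant was analysed by RP-HPLC for percentage of intact peptide. Compound-free serum served as blank.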

Series [3] deals with T1, Aβ42 peptide. The series can be described thus: FTIR spectroscopy of β-sheet content. As to conditions: Aβ42 20 µM + peptide 20 µM, PBS pH 7.4, 37 °C, 7 days; β-sheet 1610–1640, α-helix 1640–1660 cm^–1.
Series [4] addresses T1, Aβ42 peptide. The series can be described thus: HR-TEM of fibril formation. The conditions noted are these: for Aβ42 fibril structure after coincubation (HR-TEM): Aβ42 coincubated with peptide at 37 °C for 7 days; for fibril formation of the peptide incubated alone (HR-TEM): 7 days, 37 °C.
A further series in a line: MTT cell viability. The conditions noted are these: rat, NGF-differentiated PC-12-derived neurons. It is filed as cell-based. The procedure, abridged:
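PC-12 cells seeded at 1×10^4/well and grown 24 h at 37 °C, 5% CO2. At 50–60% confluence they were differentiated with 100 ng/mL NGF in DMEM with reduced horse serum. Test peptide (5–160 μM) was added for 24 h. MTT (5 mg/mL in PBS) was added for 4 h at 37 °C, and formazan was dissolved in DMSO/methanol 1:1. A570 was read; viability = (treated − blank)/(control − blank) × 100.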

For series [5], the target named is amyloid beta (1–42) peptide (human). The series is described as follows: ITC. In general terms: ITC needs no label: the signal is the heat of the interaction.
Chain of amyloid beta (1–42) peptide (human) (P05067 672-713): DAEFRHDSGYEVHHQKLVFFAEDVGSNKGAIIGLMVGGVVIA

T1 sequence (P05067 672-713): as above

As for `CC(C)C[C@@H](NC(=O)[C@H](N)CCCCN)C(=O)N[C@H](CC(C)C)C(=O)N[C@H](Cc1ccccc1)C(=O)N[C@H](Cc1ccccc1)C(=O)N[C@H](C)C(N)=O` [NT-02] (H-[dK][dL][dL][dF][dF][dA]-NH2), on Aβ42 peptide [1], the “inhibition of Aβ42 aggregation (ThT assay)” value is 57.61% and the “inhibition of Aβ42 peptide aggregation (ThT assay)” value is recorded as “about 78.96%”. In addition, the “apoptotic cells (PI fluorescence intensity)” value (from here on “apoptotic cells”) in series [2] was 2.84 fold. Moreover, in “Serum stability”, the amount remaining at 72 h, 150 μM is 95.5%. The “FTIR C=O amide peak of Aβ42 treated with peptide” value at Aβ42 peptide [3] came out at 1642.76 cm^–1. In addition, on Aβ42 peptide [4], the “Aβ42 fibril structure after coincubation (HR-TEM)” value (“Aβ42 fibril structure” below) is recorded as “Absence of the fibril structure” and the “fibril formation of the peptide incubated alone (HR-TEM)” value (“fibril formation” for short) is listed as “no fibril formation was observed”.

In the case of `CC(C)C[C@@H](NC(=O)[C@H](N)CCCCN)C(=O)N[C@H](CC(C)C)C(=O)N[C@H](Cc1ccccc1)C(=O)N[C@H](Cc1ccccc1)C(N)=O` [NT-03] (H-[dK][dL][dL][dF][dF]-NH2), on Aβ42 peptide [1], the “inhibition of Aβ42 aggregation (ThT assay)” value is listed as 54.26% and the “inhibition of Aβ42 peptide aggregation (ThT assay)” value is around 80.63%. For the same molecule, the “apoptotic cells” value in series [2] is reported as 6.21 fold. For the same molecule, in “Serum stability”, the amount remaining at 72 h, 150 μM was 91.6%. Besides, on Aβ42 peptide [4], the “Aβ42 fibril structure” value was “Absence of the fibril structure” and the “fibril formation” value is listed as “no fibril formation was observed”.

Take `CC(C)C[C@@H](N)C(=O)N[C@H](CC(C)C)C(=O)N[C@H](Cc1ccccc1)C(=O)N[C@H](Cc1ccccc1)C(=O)N[C@H](C)C(N)=O` [NT-06] (H-[dL][dL][dF][dF][dA]-NH2): in the series “MTT cell viability”, the viability at 24 h, 160 µM turned out to be 71.7%.

Regarding `CC(C)C[C@@H](N)C(=O)N[C@H](CC(C)C)C(=O)N[C@H](Cc1ccccc1)C(=O)N[C@H](Cc1ccccc1)C(N)=O` [NT-07] (H-[dL][dL][dF][dF]-NH2), the viability at 24 h, 160 µM in the series “MTT cell viability” turned out to be 42.5%.

For the molecule `CC(C)C[C@@H](N)C(=O)N[C@H](Cc1ccccc1)C(=O)N[C@H](Cc1ccccc1)C(=O)N[C@H](C)C(=O)N[C@H](CCC(=O)O)C(N)=O` [NT-08] (H-[dL][dF][dF][dA][dE]-NH2), the viability at 24 h, 160 µM in “MTT cell viability” is 50.1%.

For the molecule `CC(C)C[C@@H](N)C(=O)N1CCC[C@@H]1C(=O)N[C@H](Cc1ccccc1)C(=O)N[C@H](Cc1ccccc1)C(=O)N[C@H](C)C(=O)N[C@H](CCC(=O)O)C(N)=O` [NT-13] (H-[dL][dP][dF][dF][dA][dE]-NH2), on Aβ42 peptide [1], the “inhibition of Aβ42 aggregation (ThT assay)” value is recorded as 48.41% and the “inhibition of Aβ42 peptide aggregation (ThT assay)” value was around 79.88%. Moreover, the “apoptotic cells” value in series [2] is given as 4.13 fold. Besides, the amount remaining at 72 h, 150 μM in “Serum stability” was 90.4%. Also, the “FTIR C=O amide peak of Aβ42 treated with peptide” value at Aβ42 peptide [3] is 1645.94 cm^–1. Also, at Aβ42 peptide [4], the “Aβ42 fibril structure” value is on record as “Absence of the fibril structure” and the “fibril formation” value was “no fibril formation was observed”.

As for `CC(C)C[C@@H](NC(=O)[C@H](N)CCCCN)C(=O)N[C@@H](C(=O)N[C@H](Cc1ccccc1)C(=O)N[C@H](Cc1ccccc1)C(N)=O)C(C)C` [NT-15, reference compound], the “inhibition of Aβ42 aggregation (ThT assay)” value on Aβ42 peptide [1] was found to be 41.87%.

B1: NT-13 (peptide)
peptide: [dL][dP][dF][dF][dA][dE]-NH2
modifications: N-terminus assumed
SMILES: CC(C)C[C@@H](N)C(=O)N1CCC[C@@H]1C(=O)N[C@H](Cc1ccccc1)C(=O)N[C@H](Cc1ccccc1)C(=O)N[C@H](C)C(=O)N[C@H](CCC(=O)O)C(N)=O
In turn, B1 returned a Ka in series [5] of 142000 M⁻¹.

B2: NT-02 (peptide)
peptide: [dK][dL][dL][dF][dF][dA]-NH2
modifications: N-terminus assumed
SMILES: CC(C)C[C@@H](NC(=O)[C@H](N)CCCCN)C(=O)N[C@H](CC(C)C)C(=O)N[C@H](Cc1ccccc1)C(=O)N[C@H](Cc1ccccc1)C(=O)N[C@H](C)C(N)=O
B2: the Ka in series [5] came to 2.25e+06 M⁻¹.

B3: NT-03 (peptide)
peptide: [dK][dL][dL][dF][dF]-NH2
modifications: N-terminus assumed
SMILES: CC(C)C[C@@H](NC(=O)[C@H](N)CCCCN)C(=O)N[C@H](CC(C)C)C(=O)N[C@H](Cc1ccccc1)C(=O)N[C@H](Cc1ccccc1)C(N)=O
In turn, B3 gave a Ka in series [5] of 3.47e+06 M⁻¹.
